Data from ChEMBL document CHEMBL1144097, “Triterpene trimers from Maytenus scutioides: cycloaddition compounds?” (J Nat Prod, 1999).
Active and inactive are the calls of the source.

Key:
Paenibacillus alvei = assay: Antibacterial activity against Bacillus alvei CECT 2 upto 40 ug/mL by disk diffusion test; assay type: functional, organism-based
Procedure, shortened: (§1)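 Agar disk diffusion test. Bacterial strains were maintained on Nutrient Agar and the Candida albicans yeast on Sabouraud Agar, both at 37 °C.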

Candida albicans = assay: Antifungal activity against Candida albicans UBC 1 upto 40 ug/mL by disk diffusion test; assay type: functional, organism-based; procedure, shortened: as §1
Bacillus cereus = assay: Antibacterial activity against Bacillus cereus CECT 496 upto 40 ug/mL by disk diffusion test; assay type: functional, organism-based; procedure, shortened: as §1
Hafnia alvei = assay: Antibacterial activity against Enterobacter hafniae CECT 400 upto 40 ug/mL by disk diffusion test; assay type: functional, organism-based; procedure, shortened: as §1
Bacillus pumilus = assay: Antibacterial activity against Bacillus pumilus CECT 29 upto 40 ug/mL by disk diffusion test; assay type: functional, organism-based; procedure, shortened: as §1
Pseudomonas aeruginosa = assay: Antibacterial activity against Pseudomonas aeruginosa AK 958 upto 40 ug/mL by disk diffusion test; assay type: functional, organism-based; procedure, shortened: as §1
[1] = system: Staphylococcus epidermidis; assay: Antibacterial activity against Staphylococcus epidermidis CECT 232 upto 40 ug/mL by disk diffusion test; assay type: functional, organism-based; procedure, shortened: as §1
Proteus mirabilis = assay: Antibacterial activity against Proteus mirabilis CECT 170 upto 40 ug/mL by disk diffusion test; assay type: functional, organism-based; procedure, shortened: as §1
Staphylococcus warneri = assay: Antibacterial activity against Staphylococcus warneri CECT 236 upto 40 ug/mL by disk diffusion test; assay type: functional, organism-based; procedure, shortened: as §1
Staphylococcus = assay: Antibacterial activity against Staphylococcus albus SAB C1 upto 40 ug/mL by disk diffusion test; assay type: functional, organism-based; procedure, shortened: as §1
Micrococcus luteus = assay: Antibacterial activity against Micrococcus luteus CECT 241 upto 40 ug/mL by disk diffusion test; assay type: functional, organism-based; procedure, shortened: as §1
HeLa = assay: Cytotoxicity against human HeLa cells upto 40 ug/mL by MTT reduction assay; assay type: functional, cell-based
Procedure, shortened: (§2)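 Cells were grown as monolayers in DMEM with 10% newborn calf serum and 1% penicillin-streptomycin mixture. They were kept at 37 °C, 5% CO2 and 90% humidity. Viability was read by colorimetric MTT reduction.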

Escherichia coli = assay: Antibacterial activity against Escherichia coli CECT 99 upto 40 ug/mL by disk diffusion test; assay type: functional, organism-based; procedure, shortened: as §1
Salmonella sp. = assay: Antibacterial activity against Salmonella sp. CECT 456 upto 40 ug/mL by disk diffusion test; assay type: functional, organism-based; procedure, shortened: as §1
Priestia megaterium = assay: Antibacterial activity against Bacillus megaterium CECT 44 upto 40 ug/mL by disk diffusion test; assay type: functional, organism-based; procedure, shortened: as §1
HEp-2 = assay: Cytotoxicity against human Hep2 cells upto 40 ug/mL by MTT reduction assay; assay type: functional, cell-based; procedure, shortened: as §2
[2] = system: Staphylococcus saprophyticus; assay: Antibacterial activity against Staphylococcus saprophyticus CECT 235 upto 40 ug/mL by disk diffusion test; assay type: functional, organism-based; procedure, shortened: as §1
Salmonella typhimurium = assay: Antibacterial activity against Salmonella Typhimurium UBC 2 upto 40 ug/mL by disk diffusion test; assay type: functional, organism-based; conditions: Salmonella enterica subsp. enterica serovar Typhimurium; procedure, shortened: as §1
Staphylococcus aureus = assay: Antibacterial activity against Staphylococcus aureus ATCC 6538 upto 40 ug/mL by disk diffusion test; assay type: functional, organism-based; procedure, shortened: as §1
Bacillus subtilis = assay: Antibacterial activity against Bacillus subtilis CECT 39 upto 40 ug/mL by disk diffusion test; assay type: functional, organism-based; procedure, shortened: as §1
Klebsiella pneumoniae = assay: Antibacterial activity against Klebsiella pneumoniae CECT 367 upto 40 ug/mL by disk diffusion test; assay type: functional, organism-based; procedure, shortened: as §1

Measured: Activity

COC(=O)[C@]1(C)CC[C@]2(C)CC[C@]3(C)C4=CC=C5C(=CC(=O)[C@@]6(O)Oc7c(cc8c(c7C)[C@H]7Oc9c(cc%10c(c9C)CCC9[C@@]%10(C)CC[C@@]%10(C)[C@@H]%11C[C@](C)(C(=O)OC)CC[C@]%11(C)CC[C@]9%10C)O[C@H]7C7[C@@]8(C)CC[C@@]8(C)[C@@H]9C[C@](C)(C(=O)OC)CC[C@]9(C)CC[C@]78C)O[C@@]56C)[C@]4(C)CC[C@@]3(C)[C@@H]2C1 (stereo partly specified)
inactive: all assays above
